Env fusion inh – inhibitors of HIV-1 Env-driven cell-cell fusion, primary screen, HeLa-JRFL effector, CEM21 target cells, luciferase; AID 651610, 2012; hit rate 1.1% among 360,000; inhibition, % at 12.3 µM;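 active = mean replicate inhibition score of at least 50 and every replicate individually at or above 50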;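 also: 0% = plate neutral controls and 100% = maraviroc near 300 nM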
PglD DTNB – C. jejuni PglD acetyltransferase inhibitors, primary screen, biochemical, DTNB colorimetric, single point; purified PglD enzyme, DTNB colorimetric CoA detection; inhibition, % at 12.5 µM; hit rate 0.098% among 360,000; AID 602405, 2012; in the data active = inhibition above about 16%, passing the limit was not always enough
SR-BI HDL uptake – inhibitors of SR-BI mediated HDL lipid uptake, primary screen, ldlA[mSR-BI] cells, fluorescence, single point. ldlA[mSR-BI] CHO cells, DiI-HDL uptake fluorescence, 3 h. hit rate 0.96% among 320,000. inhibition, % at 12.5 µM;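 active = mean replicate inhibition of at least 70% and a set share of replicates each scoring 70 or more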;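 also: 0% = median of neutral control wells and 100% = median of positive control wells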
Target sequence (Q61009 whole entry, looked up): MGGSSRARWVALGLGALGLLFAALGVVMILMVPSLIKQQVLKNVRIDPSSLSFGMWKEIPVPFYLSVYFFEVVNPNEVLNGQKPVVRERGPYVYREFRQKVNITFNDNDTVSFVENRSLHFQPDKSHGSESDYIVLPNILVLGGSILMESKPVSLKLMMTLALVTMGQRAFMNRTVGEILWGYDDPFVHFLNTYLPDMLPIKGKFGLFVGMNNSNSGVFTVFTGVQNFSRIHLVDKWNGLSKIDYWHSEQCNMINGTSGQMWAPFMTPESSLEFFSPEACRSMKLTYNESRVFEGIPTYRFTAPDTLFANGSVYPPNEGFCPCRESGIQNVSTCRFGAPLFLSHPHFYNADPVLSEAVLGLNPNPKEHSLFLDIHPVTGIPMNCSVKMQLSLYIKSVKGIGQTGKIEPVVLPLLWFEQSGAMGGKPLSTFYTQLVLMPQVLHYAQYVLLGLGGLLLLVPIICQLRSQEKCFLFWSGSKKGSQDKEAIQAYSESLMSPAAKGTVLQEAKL
Rtt109 HAT inh – inhibitors of C. albicans Rtt109/Vps75 HAT, primary screen, biochemical, ThioGlo CoA-SH fluorescence, plate reader. Histone acetyltransferase RTT109 (Candida albicans (strain SC5314 / ATCC MYA-2876)), …. purified Rtt109/Vps75, 4 h. inhibition, % at 34.9 µM. hit rate 0.16% among 330,000. AID 540336, 2011;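 active = inhibition of at least 50% in every replicate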
N-glyco inh – increase of ERlucT glycosylation luciferase signal, primary screen, N-linked glycosylation inhibitor project, D54 ERlucT cells, luminescence, set 2; hit rate 0.23% among 360,000; AID 588692, 2011; reporter increase, % at 12.5 µM; D54 ERlucT glycosylation luciferase reporter, 24 h; percent of 100 nM tunicamycin response;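 active = mean luciferase reporter signal, scaled so untreated is 0 and the glycosylation-blocking control 100, at or above a set limit in every replicate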;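 also: luciferase carries N-glycosylation sites so blocking glycosylation raises the light; 0% = median of neutral control wells and 100% = median of 100 nM tunicamycin wells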
SR-BI DiI-HDL act – activators of SR-BI mediated DiI-HDL uptake, primary screen, ldlA[mSR-BI] CHO cells, DiI fluorescence | AID 504775, 2011 | activation, % at 12.5 µM | hit rate 0.096% among 320,000 | 3 h; 100 = double the neutral-control signal;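 active = mean replicate activation of at least 60% and every replicate at or above 60%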;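 also: 0% = median plate neutral-control signal and 100% = twice that signal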
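Test system: SR-BI-overexpressing, LDLR-lacking CHO cells. Measured by: DiI fluorescence, bottom read. Medium: Ham's F12 with 0.5% BSA, HEPES 25 mM, pH 7.4. Timing: 3 h uptake period with compound, 37 °C.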
* marks the source's active call; other numbers are inactive results; ? = inconclusive; / = not tested or not shown; ! = repeats disagree; [ ] = dose if it differs, or a comment. Sampled rows, rich in hits. Any-hit rate of the full collection: about 1.9%.

SMILES	Env fusion inh	PglD DTNB	SR-BI HDL uptake	Rtt109 HAT inh	N-glyco inh	SR-BI DiI-HDL act
O=C(NNC1=Nc2ccccc2SC1)c1ccc(Cl)cc1	61.2*	-1.3	10.5	13.9	11.8	-10.5
CC(=O)N(Cc1ccc(F)cc1)C1=C(NCCc2ccccc2)C(=O)c2ccccc2C1=O	84.1*	-3.3	15.6	11.1	-19.7	-15.6
COc1ccc2c(c1)[C@H]1[C@H](CO2)[C@H](c2ccccc2)[C@]2(C)C(=O)Nc3ccc(F)cc3C(=O)N12	28.9	8.9	-3.3	0.4	51.4*	3.3
COc1ccc(-c2ccc3c(c2)C2CC3CCN2S(=O)(=O)c2ccccc2C)cc1 (centres undefined)	57.0*	-5.5	28.0	-1.0	-2.5	-28.0
COc1cccc(NC(=O)c2ccc3c(c2)CCN3S(C)(=O)=O)c1	-21.9	6.8	71.1*	6.8	-0.2	-71.1
CCOC(=O)c1c(-c2ccc(OC)cc2)csc1NC(=O)COc1ccc2c(C)cc(=O)oc2c1	4.3	-5.1	73.5*	-7.0	-6.8	-73.5
C[C@H]1CCCCO[C@H](CN(C)C(=O)Cc2ccccc2)[C@@H](C)CN([C@@H](C)CO)C(=O)c2cc(NC(=O)Nc3ccccc3)ccc2O1	14.2[16.7 µM]	3.4	/	/	/	/
C[C@@H]1CCCCO[C@H](CN(C)C(=O)Nc2ccccc2)[C@H](C)CN([C@@H](C)CO)C(=O)c2cc(NS(=O)(=O)c3ccc(Cl)cc3)ccc2O1	-19.9[16.7 µM]	0.4	/	/	/	/
O=C(NCC(c1cccs1)N1CCOCC1)c1cn(-c2ccccc2)nc1-c1ccc(F)cc1 (centres undefined)	12.5	/	14.7	-6.3	1.5	-14.7
CC(C)C#Cc1ccc([C@H]2[C@H](CO)N3CCCCN(S(=O)(=O)Cc4ccccc4)C[C@@H]23)cc1	/	-3.5	/	/	/	/
O=C(O)CSCC(=O)NC1CCCc2ccccc21 (centres undefined)	-11.1	5.8	-34.8	-1.0	0.9	34.8
CC(C)c1ccc(/C=N/Nc2ccc(C(=O)O)cc2)cc1	65.5*	/	-13.4	12.5	-15.0	13.4
COC(=O)c1cccc(-n2sc3ccccc3c2=O)c1	16.3	-0.2	8.5	130.1*	-2.5	-8.5
COCC#Cc1cnc2c(c1)C(=O)N([C@@H](C)CO)C[C@H](C)[C@@H](CN(C)C(=O)C1CCC1)O2	8.6[16.7 µM]	20.2*	/	/	/	/
CCN(CC)S(=O)(=O)c1ccc(N2CCOCC2)c(NC(=S)NC(=O)c2ccco2)c1	31.4	-3.4	22.8	14.3	-1.5	-22.8
C[C@@H]1CN([C@H](C)CO)C(=O)c2cc(NS(=O)(=O)c3ccccc3)ccc2O[C@@H](C)CCCCO[C@@H]1CN(C)Cc1ccc(Cl)c(Cl)c1	69.0*![16.7 µM]	1.6	/	/	/	/
Cc1ccc(C)c(-c2cc(C(=O)Nc3sc(C)c(C)c3C(N)=O)c3ccccc3n2)c1	88.5*	-3.6	56.1	1.6	-4.2	-56.1
O=S(=O)(N[C@H]1CC[C@H](CCn2cc(C3CC3)nn2)O[C@@H]1CO)c1ccc(Cl)cc1	4.7[16.7 µM]	-6.3	/	/	/	/
O=C(/C=C\c1ccccc1[N+](=O)[O-])Nc1ccccc1	-34.3	/	42.6	-3.7	-2.1	-42.6
Cc1nn(-c2ccccc2)c(C)c1/C=N/NC(=O)CSc1nc2ccccc2c(=O)n1-c1ccc(Br)cc1	9.9	2.9	73.8*	7.2	-4.6	-73.8
CCNC(=O)Nc1ccc2c(c1)C(=O)N(C)[C@@H]1CC[C@@H](CC(=O)NCc3cccc(F)c3)O[C@H]1CO2	3.7[16.7 µM]	-0.5	/	/	/	/
CN(C)S(=O)(=O)c1cccc(NC(=O)CNc2cccc(S(=O)(=O)N3CCCCC3)c2)c1	64.0*	0.9	/	/	-2.9	/
NC(=S)NNc1ccnc2cc(Cl)ccc12	7.3	/	90.3*	10.7	-2.7	-90.3
CCCNC(=O)Nc1ccc2c(c1)C(=O)N(C)C[C@@H](OC)[C@@H](C)CN(C(=O)C1CCC1)[C@@H](C)CO2	/	-0.3	/	/	/	/
COc1ccc(CNC(=O)CN(C(=O)c2csnn2)c2cccc3c2CCCC3)cc1	4.4	3.3	75.8*	-4.6	-2.9	-75.8
SMILES	Env fusion inh	PglD DTNB	SR-BI HDL uptake	Rtt109 HAT inh	N-glyco inh	SR-BI DiI-HDL act
O=C(NNC(=O)c1ccccc1OCc1ccccc1)c1ccccc1F	-18.9	-4.9	10.2	-22.5	-1.2	-10.2
COCCNC(=O)C(c1ccc(F)cc1)N(Cc1ccccc1)C(=O)CCC(=O)Nc1ccccn1 (centres undefined)	6.1	-7.0	/	-3.6	1.7	/
CCOc1ccccc1NC(=O)/C=C/c1ccccc1[N+](=O)[O-]	22.0	/	82.1*	-16.4	-6.3	-82.1
CCn1c(O)c(/C=N/NC(=O)c2ccncc2)c(=O)n(CC)c1=S	4.1	/	74.2*	-8.9	0.3	-74.1
CNC(=O)COC(=O)c1ccc(NC(=O)CC#N)cc1	/	2.4	-4.8	-1.5	2.7	4.8
CCCCC(=O)Nc1ccc(NC(=O)c2ccc([N+](=O)[O-])cc2)cc1OC	-6.0	/	29.7	-1.2	0.8	-29.7
C[C@H](CO)N1C[C@H](C)[C@@H](CN(C)S(=O)(=O)c2ccccc2)Oc2ccc(NS(=O)(=O)c3ccccc3)cc2CC1=O	-6.3[16.7 µM]	-3.0	/	/	/	/
COc1ccccc1NC(=O)/C(C#N)=C/c1ccc(OCCN2CCOCC2)c(OC)c1	/	-1.0	?	-0.3	-1.9	-70.8
CCOC1=C2[C@H](c3ccc(CC)cc3)N(S(=O)(=O)c3ccc(C)cc3)C[C@H]2C(C#N)(C#N)C(C#N)(C#N)C1	-90.8	0.6	/	/	32.9*	/
O=C(Nc1ccccc1)N1CCCCN2[C@@H](CO)[C@H](c3ccc(C#Cc4cccnc4)cc3)[C@@H]2C1	/	1.1	/	/	/	/
C[C@@H]1CN([C@H](C)CO)S(=O)(=O)c2ccc(C#C[C@@H](C)O)cc2O[C@@H]1CN(C)C(=O)C1CCC1	-24.1[16.7 µM]	4.8	/	/	/	/
CC1CCN(c2nc(-c3cccnc3)nc3scc(-c4ccccc4)c23)CC1	10.0	/	39.5	-1.8	-2.1	-39.5
COc1ccccc1C(=O)Nc1nc(-c2ccc(S(=O)(=O)N3CCOCC3)cc2)cs1	96.1*	-3.5	40.9	1.9	-14.0	-40.9
Cc1ccc(CC(=O)NCCc2ccc(S(N)(=O)=O)cc2)cc1	-2.0	0.6	-4.8	0.7	0.5	4.8
COc1ccccc1N1CCN(c2nc(C)nc3c2oc2ccccc23)CC1	63.4*	-1.6	19.1	10.2	?	-19.1
CCOc1ccc(Nc2nc(N(C)c3ccccc3)nc(N)c2[N+](=O)[O-])cc1	1.0	/	31.7	-4.0	36.1*	-31.7
Cc1noc(C)c1NC(=O)Nc1ccc2c(c1)CC(=O)N([C@H](C)CO)C[C@H](C)[C@@H](CN(C)C(=O)Nc1cccc3ccccc13)O2	1.6[16.7 µM]	/	/	/	/	/

Compound activity (PubChem)
